High-throughput results as filed in PubChem.
KCNK9 inh = inhibitors of human KCNK9 two-pore domain potassium channel. B-score at 10 µM. 310,000 tested, 1.2% active. HEK293 KCNK9, FluxOR thallium flux fluorescence; hits give low values. AID 488922. Q9NPC2;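 active = ratio B-score over 3 SD below the library mean, with starting fluorescence within 5 SD of its mean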;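 note: negative B-score means less thallium flux so channel inhibition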
hERG rescue = hERG (human) protection from proarrhythmic block; CHO-hERG, FluxOR thallium flux, dofetilide IC70 present; activation (rescue from dofetilide block), less the hit threshold, % at 10 µM; 310,000 tested, 0.51% active; AID 1511;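 active = activation above the mean of controls blocked by dofetilide plus 5 SD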;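 note: thallium influx through hERG after potassium depolarization seen as dye fluorescence rise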
KCNQ1 block = blocks the human KCNQ1 potassium channel | P51787 | CHO-K1 KCNQ1, FluxOR thallium flux fluorescence; hits give high values | B-score at 10 µM | 310,000 tested, 1.3% active;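 active = compounds whose thallium flux B-score, printed positive for inhibition, exceeds three library SD while starting fluorescence stays within three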;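 note: channel opened by potassium depolarization with thallium stimulus after 20 min compound exposure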
KCNQ1 act = human KCNQ1 channel potentiation or activation | P51787 | 310,000 tested, 0.35% active | B-score at 10 µM | AID 2648 | CHO-K1 KCNQ1, thallium flux FluxOR fluorescence; hits give high values;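 active = fluorescence ratio B-score, a plate-corrected score, at least three library SD, with initial intensity B-score within 5 SD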
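System: CHO-K1 cells stably expressing KCNQ1 / Medium: assay buffer for compound exposure, DMSO matched across wells / Reagent: thallium- and potassium-containing depolarizing buffer / Compound: one concentration, matched DMSO / Incubation: 20 min compound pretreatment at room temperature / Measured by: kinetic FluxOR fluorescence, 10 s baseline plus 110 s post-stimulus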
KCNK3 inh = human KCNK3 channel inhibition, primary screen; O14649; CHO-KCNK3 thallium flux, FluxOR fluorescence; hits give low values; B-score at 10 µM; 340,000 tested, 0.84% active; AID 602410;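 active = B-score under library mean minus 4 SD, starting fluorescence ratio at most library mean plus 5 SD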;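 note: more negative B-score means stronger inhibition of thallium flux through KCNK3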
Target sequence (O14649 whole entry, looked up): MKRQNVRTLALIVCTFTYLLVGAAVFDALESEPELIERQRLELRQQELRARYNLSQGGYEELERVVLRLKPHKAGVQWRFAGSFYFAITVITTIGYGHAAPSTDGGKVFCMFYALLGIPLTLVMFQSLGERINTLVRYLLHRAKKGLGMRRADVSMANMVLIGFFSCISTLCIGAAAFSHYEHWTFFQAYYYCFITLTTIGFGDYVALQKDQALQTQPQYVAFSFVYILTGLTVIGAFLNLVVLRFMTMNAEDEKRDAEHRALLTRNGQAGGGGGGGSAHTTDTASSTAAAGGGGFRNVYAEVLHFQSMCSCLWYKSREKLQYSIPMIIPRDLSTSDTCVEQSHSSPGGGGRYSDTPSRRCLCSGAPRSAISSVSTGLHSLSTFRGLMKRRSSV
Kir21 inh = inhibitors of mouse Kir2.1 inward-rectifier potassium channel; P35561; HEK293-Kir2.1, FluxOR thallium flux fluorescence; hits give low values; B-score at 10 µM; 310,000 tested, 0.85% active; AID 1672;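 active = fluorescence ratio B-score at or below minus 3 SD of library scores, with starting-brightness B-score within 2 SD, cut at about -4.2 in these data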;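 note: channel flux triggered by added potassium and thallium sulfate stimulus; B-score of peak minus minimum fluorescence over baseline after thallium stimulus; more negative B-score means stronger Kir2.1 block with less thallium influx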
KCNK9 block conf = confirmation of human KCNK9 potassium channel inhibitors; HEK293 KCNK9 cells, FluxOR thallium flux fluorescence; inhibition, % at 10 µM; shares compounds with KCNK9 inh; 4,900 tested, 43% active;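 active = thallium signal inhibited by more than 5 SD of the compound-free buffer control wells, on both duplicate plates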;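 note: 0% = assay buffer control wells without compound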
Kir21 sel = tests whether KCNK9 modulators also affect mouse Kir2.1. inhibition, % at 10 µM. shares compounds with KCNK9 inh. 4,900 tested, 4% active. Kir2.1 cells, FluxOR thallium flux fluorescence;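 active = thallium signal drop more than 5 SD beyond the mean of the no-compound control wells, seen in both duplicate plates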;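 note: signal is fluorescence rise after thallium addition divided by baseline fluorescence; plate controls were assay buffer only for no effect and full block by chlorpromazine control for full effect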
HEK293 Tl ctr = second counter-screen for KCNK9 modulators: effect in non-induced cells; shares compounds with KCNK9 inh; non-induced KCNK9-HEK293, FluxOR thallium flux; inhibition, % at 10 µM; 4,900 tested, 40% active;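 active = thallium signal drop beyond 5 SD of the untreated control mean, on both duplicate plates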;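 note: plate controls were buffer only IC0 wells for no effect and SID17386958 at its maximal inhibitory level for full effect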
* hit, by the source's call; i = inactive; . = not tested or not shown. The list is not random: actives were taken first. Their share in the collection is about 3.8%.

SMILES	KCNK9 inh	hERG rescue	KCNQ1 block	KCNQ1 act	KCNK3 inh	Kir21 inh	KCNK9 block conf	Kir21 sel	HEK293 Tl ctr
Cc1ccc(S(=O)(=O)c2cccc(S(=O)(=O)N3CCCC3)c2)cc1S(=O)(=O)N1CCCC1	-16*	-8	i	i	i	-0.69	32%*	i	26%*
S=c1[nH]nc(-c2cc3c(s2)-c2ccccc2CC3)o1	i	134*	i	71*	i	2.2	i	i	i
COc1ccc(OC)c(C2=NOC(C(=O)NCc3cccnc3)C2)c1 (centres undefined)	i	0	i	i	i	-1.1	.	.	.
O=C(c1ccc(Cl)cc1)C1CCCN(C(=O)/C=C/c2ccccn2)C1 (centres undefined)	i	-9	i	i	i	0.43	i	i	i
O=C(CN1C(=O)NC2(CCCCC2)C1=O)N1CCN(S(=O)(=O)/C=C/c2ccccc2)CC1	i	-12	i	i	i	-0.16	.	.	.
COC(=O)c1ccccc1NC(=S)NC(=O)COc1ccccc1Cl	i	-12	i	i	i	-0.44	.	.	.
COc1ccc(N2CCN(C(=O)c3cccc(NC(=O)c4ccco4)c3)CC2)cc1	i	-13	i	i	i	1.2	.	.	.
CCOc1cc(/C=N/NC(=O)c2ccncc2)ccc1OC(=O)c1ccco1	i	-11	i	i	i	-0.66	.	.	.
COc1ccc(OC)c(/C=N/c2c(-c3ccc(O)c(OC)c3)nc3ccccn23)c1	-14*	-6	i	i	i	1.3	i	i	i
CCOC(=O)c1c(NC(=O)CSc2nnc(C)o2)sc(C)c1C	i	-6	i	i	i	-0.39	.	.	.
O=S(=O)(c1ccccc1Oc1ccc(Cl)cc1Cl)N1CCCCC1	-9.9*	-8	i	i	i	0.49	45%*	i	i
CCOC(=O)C1CCN(C(=O)Nc2cccc(Cl)c2)CC1	i	-9	i	i	i	1.6	.	.	.
Cc1ccc(S(=O)(=O)N2CC3CCCN3c3ccc(C(F)(F)F)cc32)cc1 (centres undefined)	-19*	-12	i	i	i	-2.3	66%*	i	40%*
CN(CC(=O)Nc1ccc(Cl)c(C(F)(F)F)c1)C(=O)Cn1cc([N+](=O)[O-])ccc1=O	.	.	.	.	i	.	.	.	.
CC(C)NC(=O)c1ccc(CSCc2ccccc2Cl)o1	i	-4	i	i	i	-1.5	.	.	.
COc1ccc(S(=O)(=O)n2ccc(C(C)Oc3ccc(-c4ccccc4)c(F)c3)n2)cc1 (centres undefined)	-11*	-9	i	i	i	-0.56	61%*	i	40%*
Cc1cccc(C)c1-n1c(C)cc(/C=N/NC(=O)CSc2ncccn2)c1C	-9.5*	-12	i	i	i	-0.67	50%*	i	28%*
COc1ccc(-n2cc(-c3ccccc3)c3c(=O)[nH]cnc32)cc1	i	-6	i	i	i	0.21	.	.	.
CCOC(=O)c1c(C(C)(C)C)oc2ccc(O)cc12	.	.	.	.	i	.	.	.	.
OC(CNCCN1CCNCC1)Cc1ccccc1 (centres undefined)	.	.	.	.	i	.	.	.	.
COc1ccc(-c2csc(N(Cc3ccco3)C(=O)c3cccs3)n2)cc1	-9.4*	-21	i	i	i	-2.2	50%*	i	40%*
N#Cc1nc(-c2ccc(Cl)cc2)oc1N1CCCCC1	-8.3*	-2	i	i	i	1.6	i	i	30%*
O=C(/C=C/c1ccco1)Oc1cc(Br)cc(/C=N/NC(=O)c2ccccc2O)c1	-14*	-11	i	i	i	-0.61	76%*	i	38%*
CC(C)OC(=O)CSc1nnc2c(n1)[nH]c1ccc(F)cc12	i	-5	i	i	i	1.5	.	.	.
Cc1ccc(N(Cc2ccc([N+](=O)[O-])cc2)C(=O)c2ccco2)cc1C	-13*	-12	i	i	i	-3.8	56%*	i	42%*
SMILES	KCNK9 inh	hERG rescue	KCNQ1 block	KCNQ1 act	KCNK3 inh	Kir21 inh	KCNK9 block conf	Kir21 sel	HEK293 Tl ctr
CN1CCC(N(C)C(=O)/C(C#N)=C\c2ccc(OC(F)F)cc2)CC1	.	.	.	.	i	.	.	.	.
O=C(c1ccco1)N1CCCC(N2CCN(c3ccccc3F)CC2)C1 (centres undefined)	i	-2	i	i	i	1.4	.	.	.
CC(C)Cn1c(=O)c(C(=O)Nc2cnccn2)c(O)c2ccccc21	i	-9	i	i	i	-2.9	.	.	.
CC1=Nc2cc(C(=O)N3CCCCC3)ccc2Sc2ccc(C)cc21	i	-11	i	i	i	-1.1	i	i	i
O=C1c2ccccc2C(Nc2ccc(Cl)cn2)N1c1ccccn1 (centres undefined)	-9.8*	-8	i	i	i	-0.09	37%*	i	i
Cc1noc(C)c1S(=O)(=O)N(C)CC(=O)Nc1ccc(F)cc1	-11*	-2	i	i	i	0.02	i	i	i
CCOC(=O)C1=C(CSc2nc(C)cc(C)c2C#N)OC(N)=C(C#N)C1c1ccccc1 (centres undefined)	-14*	-16	i	i	i	1.6	56%*	i	48%*
COc1ccc(S(=O)(=O)N2CCOC2CNC(=O)C(=O)NCCN2CCOCC2)cc1C (centres undefined)	i	-8	i	i	i	0.24	.	.	.
CCN(CC)S(=O)(=O)c1cccc(NC(=O)CCSc2ccc(Cl)cc2)c1	i	-11	i	i	i	-2.8	i	i	i
O=C(COc1ccccc1C(=O)Nc1ccccc1)c1ccc(Br)cc1	-9.5*	-12	i	i	i	0.47	35%*	i	i
O=C(Nc1cccc(Cl)c1)c1cccc(Oc2ccc([N+](=O)[O-])cc2Cl)c1	i	-14	i	i	i	-1.3	i	i	i
CCCn1c2c(c(O)c(C(=O)Nc3nc(C)cs3)c1=O)CCCC2	i	-15	i	i	.	-4.3	.	.	.
Cc1cccc(CN2C(=O)[C@H]3Cc4c([nH]c5ccccc45)C(C)(C)N3C2=O)c1	i	-19	i	i	i	-1	i	i	i
Cn1c(O)c(N=NC(=O)C2COc3ccccc3O2)c2ccccc21 (centres undefined)	i	-6	i	i	i	0.25	.	.	.
